What was measured:
[1] = biological target: T1, Transient receptor potential cation channel subfamily V member 1 (Rattus norvegicus, UniProt O35433); test: Inhibitory effect on capsaicin (0.5 uM)-induced calcium uptake in rat DRG neurons upon incubation at RT for 10 minutes; NE=Not effective
Summary of the method: (§1)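 Neonatal Sprague–Dawley rat DRG neurons, dissociated with collagenase/trypsin and cultured 3 days with 200 ng/mL NGF (cytosine arabinoside for the first 2 days), were washed in Ca/Mg-free HBSS with 10 mM HEPES at pH 7.4. They were then given 45Ca2+ (10 µCi/mL), 0.5 µM capsaicin and compound for 10 min at room temperature, SDS-lysed and scintillation-counted.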

[2] = biological target: T1, Transient receptor potential cation channel subfamily V member 1; test: Inhibitory effect on capsaicin (0.5 uM)-induced calcium uptake in rat DRG neurons upon incubation at RT for 10 minutes; summary of the method: as §1
[3] = biological target: T1, Transient receptor potential cation channel subfamily V member 1; test: Inhibitory effect on capsaicin (0.5 uM)-induced calcium uptake in rat DRG neurons upon incubation at RT for 10 minutes; NE = Not effective; summary of the method: as §1
[4] = biological target: T2, Transient receptor potential cation channel subfamily V member 1 (Homo sapiens, UniProt Q8NER1); test: Concentration required to antagonized capsaicin-induced calcium uptake at the transient receptor potential cation channel (subfamily V member 1) expressed in chinese hamster ovary cells; type: cell-based, CHO
T2 sequence (Q8NER1 whole entry): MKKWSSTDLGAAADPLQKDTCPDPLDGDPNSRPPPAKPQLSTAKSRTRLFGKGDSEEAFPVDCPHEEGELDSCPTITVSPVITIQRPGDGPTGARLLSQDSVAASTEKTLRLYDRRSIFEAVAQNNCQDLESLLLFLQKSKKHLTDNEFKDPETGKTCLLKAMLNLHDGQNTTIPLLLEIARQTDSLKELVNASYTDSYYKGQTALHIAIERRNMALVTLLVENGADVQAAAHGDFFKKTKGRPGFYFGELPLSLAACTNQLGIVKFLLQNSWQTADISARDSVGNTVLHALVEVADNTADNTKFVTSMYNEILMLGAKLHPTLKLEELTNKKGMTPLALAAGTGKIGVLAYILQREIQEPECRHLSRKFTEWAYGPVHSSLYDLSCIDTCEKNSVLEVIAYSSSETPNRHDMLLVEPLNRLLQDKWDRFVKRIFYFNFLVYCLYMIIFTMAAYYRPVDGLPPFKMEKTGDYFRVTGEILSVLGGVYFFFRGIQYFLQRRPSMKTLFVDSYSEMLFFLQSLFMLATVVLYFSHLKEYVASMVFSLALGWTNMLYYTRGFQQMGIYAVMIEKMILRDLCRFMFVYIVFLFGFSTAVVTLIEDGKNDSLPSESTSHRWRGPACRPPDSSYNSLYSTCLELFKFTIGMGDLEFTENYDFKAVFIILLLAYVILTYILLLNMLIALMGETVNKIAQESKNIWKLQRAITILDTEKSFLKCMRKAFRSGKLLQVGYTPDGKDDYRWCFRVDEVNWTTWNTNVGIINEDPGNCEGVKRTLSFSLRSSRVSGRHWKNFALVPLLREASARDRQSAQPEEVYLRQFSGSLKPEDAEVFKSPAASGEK

[5] = biological target: T2, Transient receptor potential cation channel subfamily V member 1; test: Concentration required to inhibit [3H]RTX radioligand binding towards transient receptor potential cation channel (subfamily V, member 1) expressed in chinese hamster ovary cells; type: cell-based, CHO

T1 sequence (O35433 whole entry): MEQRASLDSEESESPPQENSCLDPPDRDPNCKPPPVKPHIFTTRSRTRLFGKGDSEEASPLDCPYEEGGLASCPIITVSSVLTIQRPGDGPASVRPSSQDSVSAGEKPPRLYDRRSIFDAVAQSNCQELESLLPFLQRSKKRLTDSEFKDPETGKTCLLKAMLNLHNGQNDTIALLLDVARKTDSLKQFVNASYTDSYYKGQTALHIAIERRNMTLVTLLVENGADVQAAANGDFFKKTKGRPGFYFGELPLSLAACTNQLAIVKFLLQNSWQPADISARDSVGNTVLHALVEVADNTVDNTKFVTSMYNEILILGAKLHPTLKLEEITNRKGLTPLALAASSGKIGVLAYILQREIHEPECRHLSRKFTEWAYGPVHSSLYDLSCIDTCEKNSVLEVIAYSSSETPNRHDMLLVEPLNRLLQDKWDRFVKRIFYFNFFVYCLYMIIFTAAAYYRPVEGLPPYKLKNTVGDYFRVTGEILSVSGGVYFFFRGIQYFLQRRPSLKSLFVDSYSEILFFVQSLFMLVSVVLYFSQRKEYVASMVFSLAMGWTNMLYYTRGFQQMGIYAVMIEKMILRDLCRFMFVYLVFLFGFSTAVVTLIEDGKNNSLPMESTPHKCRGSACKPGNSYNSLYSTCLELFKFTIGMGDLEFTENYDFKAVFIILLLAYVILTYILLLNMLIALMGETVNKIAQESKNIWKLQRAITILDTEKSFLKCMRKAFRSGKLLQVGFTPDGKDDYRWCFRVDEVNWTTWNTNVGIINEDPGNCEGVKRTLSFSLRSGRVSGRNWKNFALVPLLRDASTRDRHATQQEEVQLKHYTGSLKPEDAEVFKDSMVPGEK

Structure (SMILES)	IC50 [2]	other results
CC(C)(C)c1ccccc1C/N=C(\S)NCc1ccc(NS(C)(=O)=O)c(F)c1	–	IC50 [1]: Not Active
CC(C)(C)c1ccc(N/C(S)=N/Cc2ccc(NS(C)(=O)=O)c(F)c2)cc1	1600 nM	–
COC(=O)Nc1ccc(C/N=C(\S)NCc2ccc(C(C)(C)C)cc2)cc1F	–	IC50 [1]: Not Active
CC(C)(C)c1ccc(C/N=C(\S)NCc2ccc(NS(C)(=O)=O)c(C#N)c2)cc1	5900 nM	–
CC(C)(C)c1ccc(C/N=C(\S)NCc2ccc(NS(C)(=O)=O)c(C(=O)NO)c2)cc1	> 30000 nM	–
CC(C)(C)c1ccc(CNC(=S)NCc2ccc3nc[nH]c3c2)cc1	790 nM	–
CC(C)(C)c1ccc(CNC(=S)NCc2ccc3[nH]ccc3c2)cc1	1800 nM	–
CCOC(=O)N/C(=N\Cc1ccc(NS(C)(=O)=O)c(F)c1)NCc1ccc(C(C)(C)C)cc1	6200 nM	–
COCC(=O)Nc1ccc(CNC(=S)NCc2ccc(C(C)(C)C)cc2)cc1F	10900 nM	–
CS(=O)(=O)Nc1ccc(C/N=C(\S)NCc2ccc(I)cc2)cc1F	630 nM	–
CC(C)(C)c1ccc(CNC(=S)NCc2ccc3nn[nH]c3c2)cc1	50 nM	–
CC(C)(C)c1ccc(CNC(=S)NCc2ccc(NS(C)(=O)=O)c([N+](=O)[O-])c2)cc1	71 nM	–
CS(=O)(=O)Nc1ccc(C/N=C(\S)NC(c2ccccc2)c2ccccc2)cc1F	2500 nM	–
CC(C)(C)c1cc(CNC(=S)NCc2ccc(NS(C)(=O)=O)c(F)c2)cc(C(C)(C)C)c1	200 nM	–
CS(=O)(=O)Nc1ccc(CN=C(S)NCc2cccc3ccccc23)cc1F	2600 nM	–
CC(C)(C)c1ccc(C/N=C(\S)NCc2ccc3c(c2)OCO3)cc1	–	IC50 [3]: Not Active
CC(C)(C)c1ccc(C/N=C(\S)NCc2ccc(NS(C)(=O)=O)c(Br)c2)cc1	80 nM	–
CS(=O)(=O)Nc1ccc(C/N=C(\S)Nc2c3ccccc3cc3ccccc23)cc1F	1100 nM	–
CC(C)(C)c1ccc(CCC/N=C(\S)NCc2ccc(NS(C)(=O)=O)c(F)c2)cc1	2000 nM	–
CC(C)(C)c1ccc(CNC(=S)NCc2ccc(NS(C)(=O)=O)c(I)c2)cc1	41 nM	–
CC(C)(C)c1ccc(C/N=C(\S)NCc2ccc(N)c(F)c2)cc1	–	IC50 [1]: Not Active

Structure (SMILES)	IC50 [2]	other results
CCCCc1ccc(CNC(=S)NCc2ccc(NS(C)(=O)=O)c(F)c2)cc1	470 nM	–
CC(C)(C)c1ccc(CNC(=S)NCc2ccc(NC(=O)C(F)(F)F)c(F)c2)cc1	> 30000 nM	–
CC(C)(C)NC(=S)NCc1ccc(NS(C)(=O)=O)c(F)c1	> 30000 nM	–
CC(C)c1ccc(C/N=C(\S)NCc2ccc(NS(C)(=O)=O)c(F)c2)cc1	520 nM	–
CC(C)(C)c1ccc(C/N=C(\S)NCc2ccc(NCC(=O)O)c(F)c2)cc1	–	IC50 [3]: Not Active
CC(C)(C)c1ccc(CCNC(=S)NCc2ccc(NS(C)(=O)=O)c(F)c2)cc1	370 nM	–
CC(C)(C)c1ccc(CNC(=S)NCc2ccc(NS(C)(=O)=O)c(F)c2)cc1	–	EC50 [4]: 8 nM; IC50 [5]: 54 nM
CCOC(=O)CNc1ccc(CNC(=S)NCc2ccc(C(C)(C)C)cc2)cc1F	> 30000 nM	–
CC(C)OC(=O)c1cc(C/N=C(\S)NCc2ccc(C(C)(C)C)cc2)ccc1NS(C)(=O)=O	> 30000 nM	–
COC(=O)CNc1ccc(CNC(=S)NCc2ccc(C(C)(C)C)cc2)cc1F	3600 nM	–
CCc1ccc(C/N=C(\S)NCc2ccc(NS(C)(=O)=O)c(F)c2)cc1	1100 nM	–
CONC(=O)c1cc(C/N=C(\S)NCc2ccc(C(C)(C)C)cc2)ccc1NS(C)(=O)=O	> 30000 nM	–
Cc1ccccc1C/N=C(\S)NCc1ccc(NS(C)(=O)=O)c(F)c1	670 nM	–
CS(=O)(=O)Nc1ccc(C/N=C(\S)NCc2ccc(Br)cc2)cc1F	570 nM	–
CC(C)(C)c1ccc(C/N=C(\NC#N)NCc2ccc(NS(C)(=O)=O)c(F)c2)cc1	730 nM	–
CCCc1ccc(CNC(=S)NCc2ccc(NS(C)(=O)=O)c(F)c2)cc1	460 nM	–
Cc1cccc(CNC(=S)NCc2ccc(NS(C)(=O)=O)c(F)c2)c1	1300 nM	–
CS(=O)(=O)Nc1ccc(CNC(=S)NCc2ccc(-c3ccccc3)cc2)cc1F	> 30000 nM	–
Cc1ccc(C/N=C(\S)NCc2ccc(NS(C)(=O)=O)c(F)c2)cc1	1500 nM	–
CC(C)(C)c1ccc(C(C)(C)/N=C(\S)NCc2ccc(NS(C)(=O)=O)c(F)c2)cc1	> 30000 nM	–
CCOC(=O)Nc1ccc(C/N=C(\S)NCc2ccc(C(C)(C)C)cc2)cc1F	> 30000 nM	–

From ChEMBL document CHEMBL1140408 (J Med Chem, 2005)
